# Experimental data pooled from the literature.
# Each line is one published result; the experiments were not run side by side.
# Target: Serine/threonine-protein kinase Sgk2 (SGK2, Homo sapiens, UniProt Q9HBY8)
# Residues used in one study (Q9HBY8 1-367): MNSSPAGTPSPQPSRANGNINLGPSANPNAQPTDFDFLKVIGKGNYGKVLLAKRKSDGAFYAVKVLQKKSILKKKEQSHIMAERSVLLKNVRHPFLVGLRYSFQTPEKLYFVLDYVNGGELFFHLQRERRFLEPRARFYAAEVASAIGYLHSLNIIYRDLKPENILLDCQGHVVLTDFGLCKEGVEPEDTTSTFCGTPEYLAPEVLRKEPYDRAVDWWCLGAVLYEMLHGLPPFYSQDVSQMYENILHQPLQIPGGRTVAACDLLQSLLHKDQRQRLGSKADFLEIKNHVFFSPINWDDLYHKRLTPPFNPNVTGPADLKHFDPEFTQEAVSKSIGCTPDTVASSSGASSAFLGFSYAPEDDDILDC
Structure (SMILES),observed,technique,tested at,remaining binding
O=C(c1ccc(Nc2ncc(Cl)c(-c3ccc(Cl)s3)n2)cc1)N1CCC(N2CCCC2)CC1,binding,competition with immobilised ligand,1 µM,100%
CCCOc1ccc([C@@H]2[C@@H](C(=O)O)[C@H](c3ccc4c(c3)OCO4)CN2CC(=O)Nc2c(CC)cccc2CC)cc1,cell-free assay,competition with immobilised ligand,1 µM,69%
c1cncc(-c2cccc(Nc3nccc(NC4CCCCC4)n3)c2)c1,binding,competition with immobilised ligand,10 µM,95%
CCOC(=O)c1cc2cc(-c3cc(C(=O)NCc4ccc(C(=O)O)cc4)nn3C)ccc2[nH]1,cell-free assay,competition with immobilised ligand,0.1 µM,100%
Nc1ncc2c(n1)-c1c([nH]c3ccc(C#CC4CC4)cc13)CCCC2,binding,competition with immobilised ligand,1 µM,96%
O=C(Nc1c[nH]nc1C(=O)NC1CCNCC1)c1cc(F)cc(F)c1,binding,competition with immobilised ligand,1 µM,93%
COc1cnc(Nc2cccc(S(N)(=O)=O)c2)nc1N1CCN(c2ccccc2)CC1,binding,competition with immobilised ligand,1 µM,82%
CN(C)c1ncc(F)c(-c2cnn3ncccc23)n1,binding,,1 µM,72%
CNC(=O)[C@@H]1CC[C@@H](n2c(-c3ccc4cnccc4c3)nc3ccc(C(=O)NCc4cccc(C(N)=O)c4)cc32)C1,binding,competition with immobilised ligand,1 µM,100%
C[C@@H](c1ccc(-n2cnc3c(N)ncnc32)cc1)N1CCc2nn(C)c(Cc3ccccc3)c2C1=O,binding,competition with immobilised ligand,0.1 µM,48%
O=C(NCCCN1CCOCC1)c1ccc(Nc2ncc(Cl)c(-c3ccc(Cl)s3)n2)cc1,binding,competition with immobilised ligand,1 µM,100%
C[C@@H]1CCN(c2nccc(-c3cnn4ncccc34)n2)C1,binding,,1 µM,81%
CC(=O)N1CCC(c2ccc(C(=O)NC(=N)N)cc2C(F)(F)F)CC1,cell-free assay,competition with immobilised ligand,1 µM,100%
CN(C)c1nccc(-c2cnc3ncccn23)n1,binding,,1 µM,81%
CC1=C(C#N)C(c2ccc3c(c2)c(NC(=O)c2ccccc2C)nn3C)C(C#N)=C(C)N1,cell-free assay,competition with immobilised ligand,1 µM,73%
c1cnn2ncc(-c3ccnc(N4CCC45COC5)n3)c2c1,binding,,1 µM,65%
O=C(Nc1cccnn1)N1CC(C/C=C/c2cncc(Oc3ccc(C(F)(F)F)cn3)n2)C1,cell-free assay,competition with immobilised ligand,1 µM,74%
Cc1cnn2ncc(-c3ccnc(N(C)C)n3)c2c1,binding,,1 µM,84%
O=C(c1ccc(Nc2ncc(Cl)c(-c3cc4ccccc4s3)n2)cc1)N1CCC(N2CCCC2)CC1,binding,competition with immobilised ligand,1 µM,48%
CN(C)c1nccc(-c2cnn3ncccc23)n1,binding,,1 µM,75%
CC1=C(C#N)[C@@H](c2ccc3[nH]nc(C)c3c2)C(C#N)=C(c2ccc(Cl)cc2)N1,cell-free assay,competition with immobilised ligand,1 µM,100%
